# Measurements from ChEMBL document CHEMBL4665711, “Synthesis of (Z)-3-(arylamino)-1-(3-phenylimidazo[1,5-a]pyridin-1-yl)prop-2-en-1-ones as potential cytotoxic agents” (Bioorg Med Chem Lett, 2020).
# Activity calls are given as the source filed them. The calls are words filed in the database; no cut-off is given here.
# Legend:
# HCT-116 [1] = assay: Cytotoxicity against human HCT-116 cells assessed as induction of cell morphological changes at 0.5 to 2.5 uM incubated for 48 hrs by phase contrast microscopy; assay type: functional, cell-based; settings: dose microM 0.5-2.5, time 48.0 hrs
# HCT-116 [2] = assay: Induction of mitochondrial membrane potential loss in human HCT-116 cells assessed as cells with depolarized mitochondria by measuring increase in J-monomer green fluorescence intensity at 0.5 uM incubated for 48 hrs by JC1 staining based flow cytometry analysis (reference value: 12.53 %); assay type: functional
# HCT-116 [3] = assay: Induction of cell cycle arrest in human HCT-116 cells assessed as G0/G1 phase at 1 uM incubated for 48 hrs by propidium iodide based flow cytometry analysis (reference value: 28.2 %); assay type: functional
# B16-F10 = assay: Cytotoxicity against mouse B16-F10 cells assessed as reduction in cell viability incubated for 48 hrs by MTT assay; assay type: functional, cell-based; settings: B16-F10, 48 h
# Procedure, shortened: (§1)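 Cancer cell lines were exposed to drug for 48 h, and the 50% inhibitory concentration was determined. Values are averages of three individual experiments. A549, HCT-116, BT-474 and MDA-MB-231 are human lines; B16F10 is a murine melanoma line.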
# HCT-116 [4] = assay: Induction of apoptosis in human HCT-116 cells assessed as late apoptotic cells at 1 uM incubated for 48 hrs by annexin-V and propidium iodide staining based flow cytometry analysis (reference value: 1.48 %); assay type: functional
# HCT-116 [5] = assay: Induction of apoptosis in human HCT-116 cells assessed as micronuclei formation at 0.5 to 2.5 uM incubated for 48 hrs by DAPI staining based fluorescence microscopic analysis; assay type: functional, cell-based; settings: dose microM 0.5-2.5, time 48.0 hrs
# Procedure, shortened: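 Nuclear morphology was imaged by fluorescence microscopy using a DAPI filter at 200×; untreated cells served as control.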
# HCT-116 [6] = assay: Induction of apoptosis in human HCT-116 cells assessed as reduction in green fluorescence intensity at 0.5 to 2.5 uM incubated for 24 hrs by acridine orange staining based microscopic analysis; assay type: functional, cell-based; settings: dose microM 0.5-2.5, time 24.0 hrs
# Procedure, shortened: (§2)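 HCT-116 cells were incubated at 0.5, 1.0 and 2.5 µM for 24 h and stained with acridine orange. Green fluorescence (excitation 480-490 nm), chromatin distribution and blebbing were inspected microscopically at 200× against untreated controls.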
# HCT-116 [7] = assay: Induction of cell cycle arrest in human HCT-116 cells assessed as G0/G1 phase at 2.5 uM incubated for 48 hrs by propidium iodide based flow cytometry analysis (reference value: 28.2 %); assay type: functional
# HCT-116 [8] = assay: Induction of cell cycle arrest in human HCT-116 cells assessed as S phase at 1 uM incubated for 48 hrs by propidium iodide based flow cytometry analysis (reference value: 7.8 %); assay type: functional
# MDA-MB-231 = assay: Cytotoxicity against human MDA-MB-231 cells assessed as reduction in cell viability incubated for 48 hrs by MTT assay; assay type: functional, cell-based; settings: MDA-MB-231, 48 h; procedure, shortened: as §1
# HCT-116 [9] = assay: Cytotoxicity against human HCT-116 cells assessed as reduction in cell viability at 0.5 to 2.5 uM incubated for 48 hrs by phase contrast microscopy; assay type: functional, cell-based; settings: dose microM 0.5-2.5, time 48.0 hrs
# A549 = assay: Cytotoxicity against human A549 cells assessed as reduction in cell viability incubated for 48 hrs by MTT assay; assay type: functional, cell-based; settings: A549, 48 h; procedure, shortened: as §1
# HCT-116 [10] = assay: Induction of cell cycle arrest in human HCT-116 cells assessed as sub-G1 phase at 2.5 uM incubated for 48 hrs by propidium iodide based flow cytometry analysis (reference value: 2.1 %); assay type: functional
# HCT-116 [11] = assay: Inhibition of colony formation in human HCT-116 cells incubated for 10 days by crystal violet staining based assay; assay type: functional, cell-based; settings: dose microM 0.25-1, time 10.0 day
# Procedure, shortened: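 HCT-116 cells exposed in medium to 0.25, 0.5 and 1 μM over 10 days to allow colonies to form. Colonies visualised by crystal violet staining and counted relative to untreated control cells.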
# HCT-116 [12] = assay: Induction of cell cycle arrest in human HCT-116 cells assessed as S phase at 2.5 uM incubated for 48 hrs by propidium iodide based flow cytometry analysis (reference value: 7.8 %); assay type: functional
# HCT-116 [13] = assay: Induction of apoptosis in human HCT-116 cells assessed as late apoptotic cells at 2.5 uM incubated for 48 hrs by annexin-V and propidium iodide staining based flow cytometry analysis (reference value: 1.48 %); assay type: functional
# HCT-116 [14] = assay: Induction of apoptosis in human HCT-116 cells assessed as necrotic cells at 2.5 uM incubated for 48 hrs by annexin-V and propidium iodide staining based flow cytometry analysis (reference value: 0.36 %); assay type: functional
# HCT-116 [15] = assay: Induction of apoptosis in human HCT-116 cells assessed as viable cells at 2.5 uM incubated for 48 hrs by annexin-V and propidium iodide staining based flow cytometry analysis (reference value: 96.29 %); assay type: functional; settings: read-out: Activity
# HCT-116 [16] = assay: Induction of apoptosis in human HCT-116 cells assessed as irregular distribution of chromatin at 0.5 to 2.5 uM incubated for 24 hrs by acridine orange staining based microscopic analysis; assay type: functional, cell-based; settings: dose microM 0.5-2.5, time 24.0 hrs; procedure, shortened: as §2
smiles,measurement,setting,value
O=C(/C=C\Nc1ccc(Cl)cc1)c1nc(-c2ccc(F)cc2)n2ccccc12,Activity,HCT-116 [1],Active
same,Activity,HCT-116 [2],13.5%
same,Activity,HCT-116 [3],38.7%
same,IC50,B16-F10,11 µM
same,Activity,HCT-116 [4],6.94%
same,Activity,HCT-116 [5],Active
same,Activity,HCT-116 [6],Active
same,Activity,HCT-116 [7],41.9%
same,Activity,HCT-116 [8],9.7%
same,IC50,MDA-MB-231,4.25 µM
same,Activity,HCT-116 [9],Active
same,IC50,A549,5.09 µM
same,Activity,HCT-116 [10],1.6%
same,inhibition,HCT-116 [11],Dose-dependent effect
same,Activity,HCT-116 [12],8.5%
same,Activity,HCT-116 [13],6.97%
same,Activity,HCT-116 [14],13.3%
same,viability at 2.5 µM,HCT-116 [15],77.4%
same,Activity,HCT-116 [16],Active
